pIC50, pKi: −log10 of the molar value. Where no end group is shown, it is not given here.
Experiments:
[1] = biological target: human CD36 (CD36-overexpressing HeLa cells) (Homo sapiens, UniProt P16671); experiment: Competition with Alexa-Fluor-488 oxLDL uptake in CD36-overexpressing HeLa cells; type: cell-based
[2] = Liver toxicity by serum transaminases in 5/6Nx+AngII mice; type: in vivo, mouse; conditions: mice 5/6Nx+AngII treated with 5A 5 mg/kg/day, 4 weeks
Procedure, shortened: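 C57BL/6 mice underwent 5/6 nephrectomy: left kidney resection at week −1, then right nephrectomy at week 0. Animals were kept if the resected-to-removed kidney weight ratio was 0.5–0.65. Buprenorphine was given at 0.1 mg/kg after surgery and 0.05 mg/kg at 18 h. Val5-AngII (0.75 µg/kg/min, in sterile water) and 5A (5 mg/kg/day) were infused by separate subcutaneous osmotic mini-pumps placed at right nephrectomy.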

Chain of human CD36 (CD36-overexpressing HeLa cells) (P16671 whole entry): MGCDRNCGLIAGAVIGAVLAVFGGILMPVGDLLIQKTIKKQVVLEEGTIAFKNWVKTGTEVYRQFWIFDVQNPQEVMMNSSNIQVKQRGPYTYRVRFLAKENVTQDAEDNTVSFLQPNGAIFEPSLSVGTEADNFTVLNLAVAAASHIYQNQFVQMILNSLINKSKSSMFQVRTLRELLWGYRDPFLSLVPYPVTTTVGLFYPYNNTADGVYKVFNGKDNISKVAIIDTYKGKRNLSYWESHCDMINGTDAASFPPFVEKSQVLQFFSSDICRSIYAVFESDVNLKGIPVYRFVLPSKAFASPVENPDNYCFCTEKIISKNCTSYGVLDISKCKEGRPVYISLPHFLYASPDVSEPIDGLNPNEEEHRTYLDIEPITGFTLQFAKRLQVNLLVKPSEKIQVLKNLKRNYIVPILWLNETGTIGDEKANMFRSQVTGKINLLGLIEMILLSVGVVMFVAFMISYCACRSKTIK

With “DWLKAFYDKVAEKLKEAFPDWAKAAYDKAAEKAKEAA [5A]” the pIC50 [1] was 5.12, the pKi [1] was 5.84 and the “Liver toxicity, serum transaminases” value [2] was “did not have liver toxicity”.

— PMC4800337 (Kidney international, 2016)
